# Compound activity from PubChem BioAssay.
# The sample as a whole holds a higher share of hits than the screen did.
# INS promoter act: TRM-6 insulin promoter activation | TRM-6 cells (human fetal islet line), insulin promoter eGFP reporter, imaging; plate-scaled: unstimulated 0, stimulated control 100 | activation, % at 2 µM | hit rate 0.81% among 130,000;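 active = activation at 2 µM above a set limit, confirmed on inspection of the cell images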;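 also: share of cells whose green reporter signal exceeds an intensity cutoff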
#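 Assay system: TRM-6 insulin promoter–eGFP reporter cells / Input: 1,000 cells per well / Medium: Low-glucose (5.5 mM) medium with tamoxifen / Also added: tamoxifen inducer, 0.75 µM, in seeding medium / Timing: overnight tamoxifen, then two-day compound incubation at 37 °C / Signal: automated fluorescence imaging of paraformaldehyde-fixed, Hoechst-counterstained cells, green channel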
# An asterisk follows results filed as active.
SMILES,INS promoter act
COc1ccc(Nc2nc(C)cc(=O)[nH]2)cc1,0.0
Cc1ccc(-c2nnn(CC(=O)N3CCCCC3)n2)o1,0.0
O=C(CCN1CCN(S(=O)(=O)c2ccc(Br)cc2)CC1)Nc1ccccc1F,0.0
O=C(NC1CCCC1)C(c1ccccc1)N(Cc1ccc2c(c1)OCO2)C(=O)Cc1cccs1 (centres undefined),246.2
CC(c1ccccc1)N1C(=O)c2ccc(C(=O)NCc3ccco3)cc2C1=O (centres undefined),440.0*
Cc1c(Cl)cccc1NCC(=O)NN=C1CCCC1,336.8*
CCCCNC(=S)NNC(=O)C12CC3CC(CC(C3)C1)C2,86.2*
Cc1cc(C)n(-c2cc(=O)n(C)c(=O)n2C)n1,-3.2
C[C@@H](C(=O)NCC1CC1)[C@@H]1C[C@@]1(C)[C@@H](NC(=O)OCc1ccccc1)c1ccccc1,0.0
OC(COc1cccc(OCC(O)CN2CCOCC2)c1)CN1CCOCC1 (centres undefined),50.0
Cc1ccc(OCn2c(=O)sc3ccccc32)cc1,437.1*
O=C(CSc1nc2ccccc2s1)CSc1nc2ccccc2s1,94.3*
O=C(CCC(=O)N(c1ccc(F)cc1)C(C(=O)NC1CCCC1)c1ccncc1)Nc1cccnc1 (centres undefined),342.9
CC(C)Oc1ccc(/C(O)=C2/C(=O)C(=O)N(CCN3CCOCC3)C2c2ccccc2)cc1 (centres undefined),2.9
COc1cc(-c2nnc(Sc3ccc(C(F)(F)F)cc3[N+](=O)[O-])o2)cc(OC)c1OC,3.1
CSc1ccc(OC2CCCCC2NS(=O)(=O)c2ccc(Cl)cc2)cc1 (centres undefined),-100.0
Cn1c(-c2cccs2)[n+](C)c2ccccc21,8.7
CCC(C)/C(C)=N/NC(=O)c1ccc(COc2ccc(Cl)c(C)c2)cc1 (centres undefined),0.0
Cc1cc(=O)n2[nH]c(C(=O)O)nc2n1,76.7*
C/C(=N\NC(=O)c1ccccc1-n1cccc1)C1CC1,-3.7
O=C(COC(=O)c1ccccn1)NC1CCCCC1,-2.9
CCOc1ccc(CC(=O)Nc2ccc(-c3ccc4nnc(C)n4n3)cc2)cc1,5.6
O=C(CO/N=C/c1cccc([N+](=O)[O-])c1)Nc1ccc2ccccc2c1,3.3
CCOC(=O)c1sc2nc(-c3cccnc3)ccc2c1N,-71.4
Cc1ccc(OCC(O)CNC(=O)c2ccccc2C(=O)O)cc1 (centres undefined),3.3
SMILES,INS promoter act
Cc1cccc(NC(=O)c2c(O)c3cccc4c3n(c2=O)CC4)c1,7.7
Cc1nn(-c2ccccc2)c2c1C1(C(=O)N(C)c3ccccc31)C(C#N)=C(N)O2 (centres undefined),-17.5
CCc1cccc2cc3c(N)c(C(=O)Nc4ccc(S(=O)(=O)N5CCCC5)cc4)sc3nc12,203.0*
COc1ccc(/C=C2/C(=O)N=C3SCCN32)cc1,2.9
CCOC(=O)C1=C(C)Nc2ccccc2N=C1NC(=O)Cc1ccc(Br)cc1,222.6*
CN(C)c1ccc(/C=C(/C#N)C(=O)NCc2ccccc2)o1,226.7*
O=S(=O)([N-]c1nc2ccccc2nc1-[n+]1ccc(-c2ccncc2)cc1)c1ccccc1,-8.3
COc1ccc2c(c1)C1NC(=S)NC(C)(O2)C1C(=O)Nc1ccccc1C (centres undefined),0.0
CCn1c(SCC(=O)O)nc2ccccc21,0.0
Cc1nnc(NC(=O)c2cccc(NC(=O)C(C)C)c2)s1,-5.4
O=C(NC(Cc1ccccc1)c1ccc2c(c1)OCCCO2)c1ccc(F)cc1 (centres undefined),0.0
NC(=O)CSc1nc2ccccc2n1-c1ccccc1,341.9
O=C(Cc1ccc(-c2ccccc2)cc1)NNC(=S)NCc1ccco1,0.0
COC(=O)c1ccccc1NC(=O)c1ccc(-c2cccc(Cl)c2)o1,0.0
O=C(NCCc1cccs1)C1CC(c2ccc([N+](=O)[O-])cc2)=NO1 (centres undefined),-4.4
CCOC(=O)/C(C#N)=C\C=C1C=CN(C)C=C1,110.5*
c1ccc(-c2nnc(-c3ccccc3)o2)cc1,4.7
CCC(C)(C)NC(=O)C(c1ccc(OC)cc1)N(Cc1cccs1)C(=O)CCC(=O)Nc1cc(C)on1 (centres undefined),600.0*
CN1/C(=C\C(=O)C(F)F)C(C)(C)c2ccccc21,4.5
Cc1csc(NC(=O)c2ccccc2C(=O)O)n1,6.9
COc1cc(OC)cc(C(=O)N[C@H](C(=O)Nc2ccc3c(c2)OCO3)C(C)C)c1,0.0
O=C1C(Cl)=C(Nc2ccc(F)cc2)C(=O)N1CCc1ccccc1,171.0
CCC(C(=O)NCc1cccnc1)c1ccccc1 (centres undefined),440.0*
COc1ccc(OC)c(NC(=O)C2CCCN(S(=O)(=O)c3cccc4nsnc34)C2)c1 (centres undefined),0.0
CCN1CCCC1CNCc1cccc(OC)c1OCc1ccc(F)cc1 (centres undefined),166.7
SMILES,INS promoter act
CN(C)S(=O)(=O)c1cccc(NC(=S)N(CCC#N)Cc2cccnc2)c1,453.3*
COc1ccc(S(=O)(=O)Nc2cc3c4c(oc3c3ccccc23)CC(C)(C)CC4=O)cc1,86.8*
COc1ccc(NC(=O)C2CCCN2S(=O)(=O)c2ccc(C)cc2)cc1 (centres undefined),0.0
NS(=O)(=O)c1cccn1-c1ncc(C(F)(F)F)cc1Cl,-6.7
CCOC(=O)Cn1c(=O)sc2ccccc21,0.0
O=C(Nc1ccccc1Oc1ccccc1)c1ccccc1F,-2.0
CC(C)Cn1c(N)c(C(=O)CSc2ccc3c(c2)OCCO3)c(=O)n(C)c1=O,167.7*
CCN1CC=C2C(C#N)=C(N)C(C#N)(C#N)[C@H](c3cccc(OC)c3OC)[C@H]2C1,614.3*
CCOc1ccc(CCNC(=O)C2CCN(c3nn4c(=O)cc(C)nc4s3)CC2)cc1OCC,-7.7
Cc1csc(NC(=O)C(NS(=O)(=O)c2ccc(Br)s2)c2ccccc2)n1 (centres undefined),0.0
COc1cc(C(=O)NC2CCN(Cc3nnnn3Cc3ccc(F)cc3)CC2)cc(OC)c1OC,515.4*
c1cc2c3c(cccc3c1)C(N1CCN(C3=Nc4cccc5cccc3c45)CC1)=N2,-6.7
CCOCCCNC(=O)C(Cc1ccccc1)NC(=O)c1ccco1 (centres undefined),123.6
C=CCOC(=O)COc1ccc2c(C)c(C)c(=O)oc2c1,0.0
O=C(Nc1ccc(S(=O)(=O)Nc2nccs2)cc1)C1CCCCC1,0.0
O=C(Cn1nnc(-c2cccs2)n1)N1c2ccccc2Sc2ccc(C(F)(F)F)cc21,-80.0
Clc1ccc(OCCSc2ncccn2)cc1,-66.2
CCc1cccc(NC(=S)N(CCCN2CCOCC2)C(C)c2cc3cccc(OC)c3o2)c1 (centres undefined),6.7
Cc1cc(C(=O)CSc2nnc(N)s2)c(C)n1CCc1ccc(F)cc1,0.0
CCOC(=O)C1(CC2CC2)CCN(Cc2ccc(OC)cc2F)CC1,4.8
Cc1c2ccccc2nc2c(F)c(NC(C)C)c(F)c(F)c12,233.3*
COc1ccc(-c2[nH]ncc2CNCCc2ncccc2C)cc1F,-70.7
Cc1ccc(C)c(NC(=O)COC(=O)CNC(=O)c2ccccc2Cl)c1,0.0
Cc1ccc2c(c1)nnn2C1CCN(C(=O)C2CCCCC2)CC1,124.2
